Source: the RNAGym collection of RNA variant scans (doi:10.1126/science.aae0568)
Fewer inactive variants are shown than the library holds.

B1: tRNA (parent)
chain: GUUCCGUUGGCGUAAUGGUAACGCGUCUCCCUCCUAAGGAGAAGACUGCGGGUUCGAGUCCCGUACGGAACG

Variants of: B1
Assay: yeast fitness relative to wild type (ratio to wild type); higher = fitter; tRNA-Arg(CCU), competitive growth, 37 C, YPD
Outline: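 The tRNA-Arg(CCU) gene variants were made by chemical synthesis with a 3% per-site mutation rate at 69 sites and inserted at the native genomic locus of Saccharomyces cerevisiae. After pooling, the strains were competed in YPD at 37°C for 24 hours in six parallel replicates. Gene amplicons from the start population and each end population were read by 100-nucleotide paired-end sequencing, and Darwinian fitness relative to wild type was taken from genotype frequency changes. Genotypes needed ≥ 100 starting reads, and estimates < 0.5 were set to 0.5.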

Variant | yeast fitness
C29A G48A G50A C66U | ≤ 0.5
C29G G44A A57U | 0.553
C29G C33U A45U G56A U59C A65C A70G | ≤ 0.5
C29G G48A C49U | ≤ 0.5
C29A U54G | ≤ 0.5
C29G U47G G63A A70U | ≤ 0.5
C29A C31U A42C | 0.576
C29G A69U | 0.771
C29G A69C | 0.628
C29G U35G C62U A69U | ≤ 0.5
C29G C30G C49A G56C C61U A69C | 0.717
C29G C46G | 0.687
C29G C33A C34A A57U | 0.54
C29A A42G | 0.672
C29A A42C | 0.662
C29G A57U | 0.72
C29G U35G G41C C62U U64A | 0.602
C29G U35C A45U C60G G63C | 0.669
C29G C55U G67C | ≤ 0.5
C29G U35G C60G | ≤ 0.5
C29G A37G C60U A69C | ≤ 0.5
C29G C31G U59A A69G | ≤ 0.5
C29G A57C U59G | ≤ 0.5
C29G C55G A57G A70C | ≤ 0.5

Variant | yeast fitness
C29G C31G C46G C55U | ≤ 0.5
C29G C49A C60A | 0.572
C29G C46U A70U | 0.618
C29A U32C A42U G67A | 0.522
C29G G48A C55G A57G | ≤ 0.5
C29G U32G G38A G48C G67U A69C | ≤ 0.5
C29G A43U C46G C62A | ≤ 0.5
C29U A36C A57U | ≤ 0.5
C29G G58A | 0.68
C29A U35C G67A | ≤ 0.5
C29G A43U C66U | ≤ 0.5
C29A U32C | 0.618
C29A C46A A70G | ≤ 0.5
C29A C30G A36C G44C G51C | ≤ 0.5
C29A C33U C62A A69C | ≤ 0.5
C29A C31A A40C G44A U59A | 0.682
C29G A40C | 0.685
C29G A40U | 0.555
C29G C49U | 0.718
C29G C49G | 0.563
C29G C30G U32C A36U C60U C61U | 0.566
C29G C31G | 0.695
C29G C31U | 0.68
C29G C31A | 0.511

Variant | yeast fitness
C29G U47A U59A A69G | ≤ 0.5
C29G A42C G52C U59A | ≤ 0.5
C29G G44A U64G | ≤ 0.5
C29G C61G | 0.54
C29G C61U | 0.685
C29G C31U A43C G44C G68C | ≤ 0.5
C29A A57U A65C | 0.584
C29G C33G C49U | 0.536
C29A A43U A57C | 0.642
C29G C49U G68A | ≤ 0.5
C29A G56C C61A | ≤ 0.5
C29A A57U C62U | ≤ 0.5
C29G U35A G68C | ≤ 0.5
C29G G52C | ≤ 0.5
C29A G41A | 0.551
C29G C30U C46U G48A | ≤ 0.5
C29G C33U G44C G48C C55A | ≤ 0.5
C29G A37G | 0.599
C29A U53A | 0.51
C29G C33U A65C | 0.554
C29A C34U A36U C61U G67U | ≤ 0.5
C29G C33U U47A C61U A69C | ≤ 0.5
C29A G63A | 0.623
C29G G44U A65G | ≤ 0.5

Variant | yeast fitness
C29A A42U C46A G63A | ≤ 0.5
C29G U53C C61G G67A A69C | ≤ 0.5
C29G A36U C46G | 0.755
C29A A69G | 0.6
C29G C31G A37C C66A | 0.575
C29G U35G C61U | 0.552
C29A G52C G68A | ≤ 0.5
C29G G67C | 0.667
C29A A45C C49U C66U | ≤ 0.5
C29G A43G C49G | 0.532
C29G C31A A42C G67C | 0.606
C29G C33U U47C | ≤ 0.5
C29G U35G C60G C62G | ≤ 0.5
C29A C46G | 0.634
C29A C60G | 0.584
C29G G56A G68C | ≤ 0.5
C29G G41C A57U | ≤ 0.5
C29G C49A C55A C61U | ≤ 0.5
C29A A42G A57C | 0.592
C29G C33U C34G U54A | 0.545
C29A A37C A42C G50A | ≤ 0.5
C29A A40G A43G C55U C61U C66G | ≤ 0.5
C29G G51C | 0.55
C29A A42G A70U | 0.582

Variant | yeast fitness
C29A U35A G67C | ≤ 0.5
C29U A36C A43C C60A | ≤ 0.5
C29G C31U A43C G44C A65U | 0.517
C29A U54A A57U | 0.535
C29U A36C A45U U54C | ≤ 0.5
C29A G44C G67A | ≤ 0.5
C29A C61G G67C G68A | ≤ 0.5
C29A U64C A69C | ≤ 0.5
C29A C30U C62G U64A | 0.553
C29G A37G A45U G68C | ≤ 0.5
C29G C30G C46G | 0.521
C29A A40U A45C C49A A57G | 0.574
C29G C30G | 0.814
C29A C46U A70G | 0.711
C29G G39A G41A | ≤ 0.5
C29G U32C A36G C60A | ≤ 0.5
C29G G41C C66G G68A | 0.587
C29G C33U U35C G38A | ≤ 0.5
C29A G51A | 0.544
C29A G51C | ≤ 0.5
C29A U35A A70U | 0.716
C29G G44C | 0.755
C29G A43C | 0.661
C29G A43G | 0.785

Variant | yeast fitness
C29G A40U C61U C66U | ≤ 0.5
C29A C30G G50C | ≤ 0.5
C29G C55U U59G | ≤ 0.5
C29G G48A A69U | 0.542
C29G A43U C46U | ≤ 0.5
C29G A42G U64G | ≤ 0.5
C29G A42U U47G A57C C61A | ≤ 0.5
C29A C61G | ≤ 0.5
C29A C61U | 0.647
C29G U35C A57G | ≤ 0.5
C29A C31G C60A | 0.656
C29A C33G A37G C49U C66U | ≤ 0.5
C29A A42G C61G | 0.533
C29G U47G C49G U54G | ≤ 0.5
C29G A42G G52C | 0.702
C29A U35C | ≤ 0.5
C29G C49G U53G A57G | ≤ 0.5
C29G G56A A69U | ≤ 0.5
C29A U59C | 0.688
C29G U35A | 0.582
C29G U35C | 0.522
C29G U35G | ≤ 0.5
C29G U47G | 0.707
C29G U47A | 0.561

Variant | yeast fitness
C29A C62A | 0.581
C29G A43U A70U | 0.563
C29A A37U | ≤ 0.5
C29A C33G U35C C66U | ≤ 0.5
C29A C30U A36U A70C | ≤ 0.5
C29A C55U | 0.603
C29A C55A | ≤ 0.5
C29A A42G A45U G50A | 0.534
C29G G50C U53C | ≤ 0.5
C29G G44C C49G C61G | ≤ 0.5
C29G C33G A42C G48A | 0.777
C29A G48C A70G | 0.54
C29G C55U A65G C66A | ≤ 0.5
C29G G58C A69U | 0.607
C29G A36U A43G | ≤ 0.5
C29G A65U | 0.579
C29G C33U A37G A40C A57C | ≤ 0.5
C29G A36U A45U C55A | ≤ 0.5
C29A U35C A70G | ≤ 0.5
C29A G48C A69C | 0.531
C29G C62A C66U | ≤ 0.5
C29A C60A C66G | ≤ 0.5
C29G A43C G51C A57C | ≤ 0.5
